Source: PubChem (Johns Hopkins Ion Channel Center)
hERG protect: compounds protecting human hERG from proarrhythmic drug block. Q12809. CHO-hERG, FluxOR thallium flux, dofetilide IC70 present. activation (rescue from dofetilide block), less the hit threshold, % at 10 µM. 310,000 compounds, 0.51% hits. AID 1511;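 active = activation above the mean of controls blocked by dofetilide plus 5 SD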;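 note: thallium influx through hERG after potassium depolarization seen as dye fluorescence rise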
Kir21 block: blocks the mouse Kir2.1 inward-rectifier potassium channel | P35561 | HEK293-Kir2.1, FluxOR thallium flux fluorescence; stronger effect = lower value | B-score at 10 µM | 310,000 compounds, 0.85% hits | AID 1672;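 active = fluorescence ratio B-score at or below minus 3 SD of library scores, with starting-brightness B-score within 2 SD, cut at about -4.2 in these data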;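 note: channel flux triggered by added potassium and thallium sulfate stimulus; B-score of peak minus minimum fluorescence over baseline after thallium stimulus; more negative B-score means stronger Kir2.1 block with less thallium influx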
KCNQ1 act: potentiates or activates the human KCNQ1 potassium channel. P51787. CHO-K1 KCNQ1, thallium flux FluxOR fluorescence; stronger effect = higher value. B-score at 10 µM. 310,000 compounds, 0.35% hits;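 active = fluorescence ratio B-score, a plate-corrected score, at least three library SD, with initial intensity B-score within 5 SD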
Target sequence (P51787 whole entry, looked up): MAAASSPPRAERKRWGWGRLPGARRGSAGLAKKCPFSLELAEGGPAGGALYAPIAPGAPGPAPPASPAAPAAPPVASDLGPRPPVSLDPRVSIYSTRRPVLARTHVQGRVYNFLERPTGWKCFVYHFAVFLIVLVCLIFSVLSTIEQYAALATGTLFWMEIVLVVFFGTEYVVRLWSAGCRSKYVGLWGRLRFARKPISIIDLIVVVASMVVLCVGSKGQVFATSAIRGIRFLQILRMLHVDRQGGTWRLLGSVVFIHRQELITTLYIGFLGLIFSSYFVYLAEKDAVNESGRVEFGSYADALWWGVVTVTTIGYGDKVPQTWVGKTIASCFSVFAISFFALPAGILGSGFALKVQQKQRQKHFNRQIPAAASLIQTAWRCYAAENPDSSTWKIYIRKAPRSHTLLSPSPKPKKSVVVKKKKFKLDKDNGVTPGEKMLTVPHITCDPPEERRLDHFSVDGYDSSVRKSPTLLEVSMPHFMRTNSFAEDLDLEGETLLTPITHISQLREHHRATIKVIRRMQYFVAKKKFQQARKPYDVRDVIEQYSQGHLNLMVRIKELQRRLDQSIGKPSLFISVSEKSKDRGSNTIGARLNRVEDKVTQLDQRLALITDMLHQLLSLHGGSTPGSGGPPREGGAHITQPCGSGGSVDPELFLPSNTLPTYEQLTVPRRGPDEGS
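Schedule – 37 °C overnight plating, 90-min dark dye load, 20-min compound pretreatment · System – stable KCNQ1 CHO-K1 line · Probe or stimulus – thallium- and potassium-containing depolarizing buffer · Measured by – kinetic FluxOR fluorescence, 10 s baseline plus 110 s post-stimulus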
KCNK9 block: human KCNK9 channel inhibition | Q9NPC2 | HEK293 KCNK9, FluxOR thallium flux fluorescence; stronger effect = lower value | B-score at 10 µM | 310,000 compounds, 1.2% hits;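 active = ratio B-score over 3 SD below the library mean, with starting fluorescence within 5 SD of its mean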;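 note: negative B-score means less thallium flux so channel inhibition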
KCNQ1 inh: human KCNQ1 channel inhibition; P51787; CHO-K1 KCNQ1, FluxOR thallium flux fluorescence; stronger effect = higher value; B-score at 10 µM; 310,000 compounds, 1.3% hits;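 active = compounds whose thallium flux B-score, printed positive for inhibition, exceeds three library SD while starting fluorescence stays within three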;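 note: channel opened by potassium depolarization with thallium stimulus after 20 min compound exposure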
KCNK3 inh: human KCNK3 channel inhibition, primary screen; O14649; CHO-KCNK3 thallium flux, FluxOR fluorescence; stronger effect = lower value; B-score at 10 µM; 340,000 compounds, 0.84% hits; AID 602410;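 active = B-score under library mean minus 4 SD, starting fluorescence ratio at most library mean plus 5 SD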;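 note: more negative B-score means stronger inhibition of thallium flux through KCNK3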
An asterisk follows results filed as active; i = inactive; / = not tested or not shown. Shown are actives, neighbours in structure and some others; about 3.8% of the full set was active somewhere.

SMILES	hERG protect	Kir21 block	KCNQ1 act	KCNK9 block	KCNQ1 inh	KCNK3 inh
Clc1cccc2c1Sc1ccccc1CC2N1CCNCC1 (stereo not drawn)	-22	-9.7*	i	i	i	i
CCCn1c(/C=N/Nc2nc3ccccc3[nH]2)nc2ccccc21	/	/	/	/	/	i
COC(=O)c1nn(C23CC4CC(CC(C4)C2)C3)c2c1C(=O)N(c1ccc(Br)cc1)C2=O	-10	-0.77	i	i	6*	i
CCN(CC)C(=O)CSc1nc(O)cc(=O)n1CC	-7	-0.01	i	i	i	i
O=C(N/N=C/c1cccs1)c1ccc(NC(=O)c2ccccc2Cl)cc1	-6	0.7	i	i	i	i
Cc1nc2c(-c3ccccc3)c(C)nn2c(C)c1CCC(=O)O	-6	-0.25	i	i	i	i
CC[C@H](C)/C=C(C)/C=C/C(=O)Cc1cc(O)c(C)c(O)c1C=O	-14	-1.3	i	i	11*	-10*
Cc1ccc2c(c1)c1c(n2CC(O)CNC2CCCCC2)CCCC1 (stereo not drawn)	-17	-7.9*	i	i	i	i
CC1CN(C(=O)c2cc(S(=O)(=O)N3CCCC3)c(Cl)cc2Cl)CC(C)O1 (stereo not drawn)	-4	1.4	i	i	i	i
COc1ccc(C(=O)N2CCCC(Nc3ccc(C)c(C)c3)C2)cc1F (stereo not drawn)	-14	0	i	i	i	i
Cc1ccc(NC(=O)Cn2nnc3ccccc32)cc1	-7	1.8	i	i	i	i
COCCn1c(=S)[nH]c2sc3c(c2c1=O)CCC(C)C3 (stereo not drawn)	27*	1.3	60*	i	i	i
O=C(NCc1ccco1)c1ccc(S(=O)(=O)N2CCCc3ccccc32)cc1	-9	-0.99	i	-6.9*	i	i
CCOc1cccc(C(=O)Nc2cccc(C(C)=O)c2)c1	-6	-4	i	i	i	i
O=C(/C=C/c1ccccc1F)c1cccc([N+](=O)[O-])c1	-14	-5.5*	i	i	i	i
CCc1ccc(NC(=O)COc2cccc(-n3cnnn3)c2)cc1	-4	-0.46	i	i	i	i
O=C(Cn1c(COc2ccccc2)nc2ccccc21)Nc1cccc(Cl)c1	6.2*	1.1	i	i	i	i
O=c1c2ccccc2ncn1-c1ccc(Br)cc1[N+](=O)[O-]	-6	-0.03	i	i	i	i
CCOC(=O)CSc1nc2c(sc(=S)n2-c2ccc(CC)cc2)c(=O)[nH]1	-14	0.67	i	i	6*	i
COc1cc(/C=C/C=C2/CC/C(=C/C=C/c3ccc(O)c(OC)c3)C2=O)ccc1O	/	/	/	/	/	i
COC(=O)c1ccc(C(NC(=O)OCc2ccccc2)/C(C)=C/[C@@H](C)C(=O)NCc2ccc(-c3ccccc3)cc2)cc1 (stereo partly drawn)	-14	1.9	i	i	i	i
CCN(CC)S(=O)(=O)c1ccc(C(=O)NNC(=O)C2COc3ccccc3O2)cc1 (stereo not drawn)	/	/	/	/	/	i
COCCCN1CCN(C2Cc3ccccc3Sc3ccc(Cl)cc32)CC1 (stereo not drawn)	-26	-2.3	i	i	i	i
C#CC[N+]1(CC#Cc2cccc3ccccc23)CCOCC1	-6	-0.55	i	i	i	i
O=C(NCc1ccc(OC(F)(F)F)cc1)C12CN(Cc3ccccc3)CC1C(c1cccc([N+](=O)[O-])c1)=NO2 (stereo not drawn)	-6	0.25	i	i	i	i
SMILES	hERG protect	Kir21 block	KCNQ1 act	KCNK9 block	KCNQ1 inh	KCNK3 inh
CSc1nc(NCc2ccco2)c2c3c(sc2n1)CN(C)CC3	-17	-0.42	i	i	i	/
Cc1onc(-c2c(F)cccc2Cl)c1C(O)c1ccc(F)cc1 (stereo not drawn)	-5	-4.4*	i	i	i	i
CSc1ccc(CCNS(=O)(=O)c2c(C)[nH]c(C)c2C(=O)N2CCCCC2)cc1	-10	-1.1	i	i	i	i
Cc1ccc(OCCC(=O)Nc2ccccc2C(=O)NC2CC2)cc1	-3	0.2	i	i	i	i
CC(C)OCCCNC(=O)C1CCC(CNS(=O)(=O)c2ccccc2)CC1 (stereo not drawn)	-11	-0.55	i	i	i	i
CCn1ncc(Cl)c1C(=O)NC(C)c1ccccc1 (stereo not drawn)	-4	1.2	i	i	i	i
CN(C)Cc1c(O)ccc2c1O/C(=C\C=C\c1ccccc1)C2=O	-28	-7	i	i	9*	i
CC(Sc1ccc(Cl)cc1)C(=O)NNC(=O)c1ccco1 (stereo not drawn)	/	/	/	/	/	i
Cc1ccc(NC(=O)COc2cccc(Oc3ccccc3)c2)cc1S(=O)(=O)N1CCOCC1	/	/	/	/	/	-8.8*
CC(NC(=S)NC(=O)c1ccccc1Br)c1ccccc1 (stereo not drawn)	0	2.2	8*	i	i	i
N#CC1=C(N)C2=CCCC[C@H]2[C@H](c2cccc(F)c2)C1(C#N)C#N	-10	-5.4*	i	i	i	i
Cc1ccc(C(=O)NCCn2cc(SCC(=O)Nc3cc(C)on3)c3ccccc32)cc1	-13	-0.02	i	i	i	i
COc1ccc(CN(C(=O)c2ccco2)c2ccccc2)cc1	-6	-4.2*	i	i	i	i
C=CCN1C=CC(=O)[C@@H](O)[C@H]1c1ccccc1Br	/	/	/	/	/	i
COc1ccc(NC(=O)CSc2c3c(nc4ccccc24)CCCC3)c(OC)c1	-11	-4.7*	i	i	i	i
CC(C)n1c(O)c(N=NC(=O)C2COc3ccccc3O2)c2ccccc21 (stereo not drawn)	23*	0.01	i	i	i	i
CCc1ccccc1NC(=O)Nc1cccc(F)c1	-10	2.1	i	i	i	i
CC(C)CCNC(=S)Nc1ccc([N+](=O)[O-])cc1	-39	-11*	i	i	i	i
COc1ccccc1NC(=O)c1cccc(NC(=O)c2ccco2)c1	/	/	/	/	/	-9.4*
CC1CC(C)CN(CCOCCSc2ccc(Cl)cc2)C1 (stereo not drawn)	-4	-4.5*	i	i	i	i
CCOC(=O)C1=C(c2ccccc2)OC(N)=C(C#N)C1c1ccc(Cl)s1 (stereo not drawn)	-6	1.5	i	-6.6*	i	i
